# Measurements as given in ChEMBL document CHEMBL1681763, “Synthesis and biological evaluation of L-valine-amidoximeesters as double prodrugs of amidines” (Bioorg Med Chem, 2011).
# How the values were obtained:
# [1] = Stability in pig hepatocytes assessed as conversion of prodrug into benzamidine per mg protein; assay type: ADME, cell-based, Sus scrofa, Hepatocyte
# Rattus norvegicus [2] = test: Tmax in Wistar rat assessed as benzamidine at 50 mg/kg, po; assay type: ADME, organism-based; design: dose 50 mg/kg, route oral; conditions: in vivo
# How it was run: (§1)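 Male Wistar rats (initial weight 230 g) fitted with carotid artery and jugular vein cannulas, fasted 16 h; prodrug 50 mg/kg by oral gavage in 100 mM phosphate buffer pH 6.3 (n = 3); reference benzamidine 10 mg/kg iv in water for injection; blood at 30–480 min (oral) or 10–360 min (iv); plasma benzamidine by HPLC.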
# [3] = Stability of the compound assessed as conversion to benzamidoxime at pH 2; assay type: physicochemical; conditions: buffer
# How it was run: (§2)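 Chemical stability: prodrug at 100 µM in 100 mM potassium phosphate buffer pH 2.0, 6.3 or 7.4 at 37 °C; remaining prodrug and hydrolysis products followed by HPLC.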
# [4] = Stability in pig liver mitochondria assessed as conversion of prodrug into benzamidine per mg protein; assay type: ADME, Sus scrofa
# How it was run: (§3)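 Human or porcine liver/kidney subcellular fractions (microsomes, mitochondria, 9000g supernatant, cytosol); 0.3 mg protein with 1 mM prodrug in 100 mM potassium phosphate pH 6.3, preincubated 5 min at 37 °C aerobically, started with NADH (1 mM final); protein removed by centrifugation, supernatant analysed by HPLC; turnover as mean ± SD of two independent experiments measured twice.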
# [5] = Stability of the compound at pH 7.4; assay type: physicochemical; conditions: buffer; how it was run: as §2
# Rattus norvegicus [6] = test: Half life in Wistar rat assessed as benzamidine at 50 mg/kg, po; assay type: ADME, organism-based; design: dose 50 mg/kg, route oral; conditions: in vivo; how it was run: as §1
# [7] = Activation of prodrug into benzamidine per mg of recombinant hmARC2 in 20 mM MES buffer of pH 6.0 for 30 mins
# How it was run: (§4)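 Recombinant human mARC1 or mARC2 (76 pmol) incubated with 0.5 mM prodrug, 1 mM NADH, 2 U pig liver carboxylesterase, 76 pmol cytochrome b5 and 7.6 pmol NADH cytochrome b5 reductase in 20 mM MES pH 6.0; amidine formed quantified by HPLC; turnover rates as mean ± SD of three incubations.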
# Rattus norvegicus [8] = test: Oral bioavailability in Wistar rat assessed as benzamidine at 50 mg/kg; assay type: ADME, organism-based; conditions: in vivo; how it was run: as §1
# Rattus norvegicus [9] = test: Cmax in Wistar rat assessed as benzamidine at 50 mg/kg, po; assay type: ADME, organism-based; design: dose 50 mg/kg, route oral; conditions: in vivo; how it was run: as §1
# [10] = Stability in human kidney microsomes assessed as conversion of prodrug into benzamidine per mg protein; assay type: ADME, Microsome; how it was run: as §3
# [11] = Stability of the compound at pH 6.3; assay type: physicochemical; conditions: buffer; how it was run: as §2
# Rattus norvegicus [12] = test: Clearance in Wistar rat assessed as benzamidine at 50 mg/kg, po; assay type: ADME, organism-based; design: dose 50 mg/kg, route oral; conditions: in vivo; how it was run: as §1
# Rattus norvegicus [13] = test: Mean residence time in Wistar rat assessed as benzamidine at 50 mg/kg, po; assay type: ADME, organism-based; design: dose 50 mg/kg, route oral; conditions: in vivo; how it was run: as §1
# [14] = Stability in pig kidney microsomes assessed as conversion of prodrug into benzamidine per mg protein; assay type: ADME, Sus scrofa, Microsome; how it was run: as §3
# [15] = Stability in human kidney mitochondria assessed as conversion of prodrug into benzamidine per mg protein; assay type: ADME; how it was run: as §3
# [16] = Stability in human liver mitochondria assessed as conversion of prodrug into benzamidine per mg protein; assay type: ADME; how it was run: as §3
# Liver microsomes [17] = test: Stability in human liver microsomes assessed as conversion of prodrug into benzamidine per mg protein; assay type: ADME, Microsome; how it was run: as §3
# [18] = Stability in pig kidney mitochondria assessed as conversion of prodrug into benzamidine per mg protein; assay type: ADME, Sus scrofa; how it was run: as §3
# [19] = Stability of the compound in presence of 0.5 U esterase/250 uL; assay type: ADME; conditions: isolated protein
# How it was run: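 Prodrugs incubated with pig liver carboxylesterase (0.5 U/250 µL) in 100 mM potassium buffer pH 7.4; hydrolysis followed by HPLC.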
# Liver [20] = test: Stability in human liver 9000g supernatant assessed as conversion of prodrug into benzamidine per mg protein; assay type: ADME, tissue-based; how it was run: as §3
# [21] = Stability in pig kidney 9000g supernatant assessed as conversion of prodrug into benzamidine per mg protein; assay type: ADME, tissue-based, Sus scrofa; how it was run: as §3
# [22] = Stability in pig liver microsomes assessed as conversion of prodrug into benzamidine per mg protein; assay type: ADME, Sus scrofa, Microsome; how it was run: as §3
# [23] = Stability in pig liver cytosol assessed as conversion of prodrug into benzamidine per mg protein in potassium phosphate buffer of pH 6.3; assay type: ADME, tissue-based, Sus scrofa; how it was run: as §3
# [24] = target: T1, Mitochondrial amidoxime-reducing component 1 (Homo sapiens) (UniProt Q5VT66); test: Activation of prodrug into benzamidine per mg of recombinant hmARC1 in 20 mM MES buffer of pH 6.0 for 30 mins; how it was run: as §4
# T1 sequence (whole entry): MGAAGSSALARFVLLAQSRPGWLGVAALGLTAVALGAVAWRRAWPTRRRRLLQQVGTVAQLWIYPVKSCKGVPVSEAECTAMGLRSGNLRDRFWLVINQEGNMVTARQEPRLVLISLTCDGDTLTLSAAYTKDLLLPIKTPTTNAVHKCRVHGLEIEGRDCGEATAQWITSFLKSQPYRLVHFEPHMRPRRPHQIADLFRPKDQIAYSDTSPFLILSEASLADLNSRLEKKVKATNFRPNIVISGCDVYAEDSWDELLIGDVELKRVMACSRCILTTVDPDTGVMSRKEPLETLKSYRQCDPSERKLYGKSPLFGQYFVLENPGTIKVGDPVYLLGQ
# Rattus norvegicus [25] = test: Volume of distribution in Wistar rat assessed as benzamidine at 50 mg/kg, po; assay type: ADME, organism-based; design: dose 50 mg/kg, route oral; conditions: in vivo; how it was run: as §1
# [26] = Stability in pig hepatocytes assessed as conversion of prodrug into benzamidoxime per mg protein; assay type: ADME, cell-based, Sus scrofa, Hepatocyte
# [27] = Stability in pig liver 9000g supernatant assessed as conversion of prodrug into benzamidine per mg protein; assay type: ADME, tissue-based, Sus scrofa; how it was run: as §3
# [28] = Stability in pig liver 9000g supernatant assessed as conversion of prodrug into pentamidine per mg protein; assay type: ADME, tissue-based, Sus scrofa; how it was run: as §3
# [29] = Stability in pig liver mitochondria assessed as conversion of prodrug into pentamidine per mg protein; assay type: ADME, Sus scrofa; how it was run: as §3
# [30] = Stability in human liver mitochondria assessed as conversion of prodrug into pentamidine per mg protein; assay type: ADME; how it was run: as §3
# [31] = Stability of the compound at pH 2; assay type: physicochemical; conditions: buffer; how it was run: as §2
# Liver microsomes [32] = test: Stability in human liver microsomes assessed as conversion of prodrug into pentamidine per mg protein; assay type: ADME, Microsome; how it was run: as §3
# [33] = Stability in pig liver microsomes assessed as conversion of prodrug into pentamidine per mg protein; assay type: ADME, Sus scrofa, Microsome; how it was run: as §3
# [34] = Stability in pig kidney 9000g supernatant assessed as conversion of prodrug into pentamidine per mg protein; assay type: ADME, tissue-based, Sus scrofa; how it was run: as §3
# [35] = Stability in human kidney microsomes assessed as conversion of prodrug into pentamidine per mg protein; assay type: ADME, Microsome; how it was run: as §3
# [36] = Stability in human kidney mitochondria assessed as conversion of prodrug into pentamidine per mg protein; assay type: ADME; how it was run: as §3
# [37] = Stability in pig kidney microsomes assessed as conversion of prodrug into pentamidine per mg protein; assay type: ADME, Sus scrofa, Microsome; how it was run: as §3
# [38] = Activation of prodrug into pentamidine per mg of recombinant hmARC2 in 20 mM MES buffer of pH 6.0 for 30 mins; how it was run: as §4
# Liver [39] = test: Stability in human liver 9000g supernatant assessed as conversion of prodrug into pentamidine per mg protein; assay type: ADME, tissue-based; how it was run: as §3
# [40] = target: T1, Mitochondrial amidoxime-reducing component 1 (Homo sapiens); test: Activation of prodrug into pentamidine per mg of recombinant hmARC1 in 20 mM MES buffer of pH 6.0 for 30 mins; how it was run: as §4
# [41] = Stability in pig kidney mitochondria assessed as conversion of prodrug into pentamidine per mg protein; assay type: ADME, Sus scrofa; how it was run: as §3
smiles,measurement,setting,value
CC(C)[C@H](N)C(=O)O/N=C(\N)c1ccccc1,Stability,[1],175 pmol/min
same,Tmax,Rattus norvegicus [2],0.833 h
same,Stability,[3],Unstable
same,Stability,[4],8.6 nmol/min/mg
same,Stability,[5],Stable
same,t1/2,Rattus norvegicus [6],2.922 h
same,Stability,[7],43.7 nmol/min
same,F,Rattus norvegicus [8],87.7%
same,Cmax,Rattus norvegicus [9],23.3 µM
same,Stability,[10],1.3 nmol/min
same,Stability,[11],Stable
same,CL,Rattus norvegicus [12],50 mL/min/kg
same,MRT,Rattus norvegicus [13],4.323 h
same,Stability,[14],10.4 nmol/min/mg
same,Stability,[15],2 nmol/min/mg
same,Stability,[16],1.8 nmol/min/mg
same,Stability,Liver microsomes [17],0.9 nmol/min/mg
same,Stability,[18],8.8 nmol/min/mg
same,Stability,[19],Unstable
same,Stability,Liver [20],0.2 nmol/min/mg
same,Stability,[21],5.6 nmol/min
same,Stability,[22],7 nmol/min/mg
same,Stability,[23],1.2 nmol/min
same,Stability,[24],67.4 nmol/min/mg
same,Vd,Rattus norvegicus [25],12.84 L/kg
same,Stability,[26],650 pmol/min
same,Stability,[27],3.4 nmol/min/mg
CC(C)[C@H](N)C(=O)O/N=C(\N)c1ccc(OCCCCCOc2ccc(/C(N)=N/OC(=O)[C@@H](N)C(C)C)cc2)cc1,Stability,[28],0.4 nmol/min/mg
same,Stability,[29],1 nmol/min
same,Stability,[30],0.2 nmol/min
same,Stability,[31],Stable
same,Stability,Liver microsomes [32],0.3 nmol/min/mg
same,Stability,[5],Stable
same,Stability,[33],0.5 nmol/min/mg
same,Stability,[34],0.2 nmol/min/mg
same,Stability,[11],Stable
same,Stability,[35],0.3 nmol/min/mg
same,Stability,[19],Unstable
same,Stability,[36],0.4 nmol/min/mg
same,Stability,[37],0.7 nmol/min/mg
same,Stability,[38],10.9 nmol/min/mg
same,Stability,Liver [39],0.2 nmol/min/mg
same,Stability,[40],48.8 nmol/min
same,Stability,[41],0.8 nmol/min/mg
